Hits are enriched below; roughly 3.5% of the tested compounds scored in any of these assays.
MrgX1 antag: antagonists of human MrgX1 receptor, primary screen, HEK293 cells, Fluo-4 calcium flux; Mas-related G-protein coupled receptor member X1 (Homo sapiens), Q96LB2; BAM8-22 antagonism; stronger effect = lower value; B-score at 10 µM; 310,000 compounds, 1.3% hits;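 active means calcium-response B-score plate-corrected more than 3 library SD below zero, starting fluorescence within 5 deviations, no agonist response on first addition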;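 further: peak minus trough fluorescence over baseline after final BAM8-22 challenge near maximal dose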
Target sequence (Q96LB2 whole entry, looked up): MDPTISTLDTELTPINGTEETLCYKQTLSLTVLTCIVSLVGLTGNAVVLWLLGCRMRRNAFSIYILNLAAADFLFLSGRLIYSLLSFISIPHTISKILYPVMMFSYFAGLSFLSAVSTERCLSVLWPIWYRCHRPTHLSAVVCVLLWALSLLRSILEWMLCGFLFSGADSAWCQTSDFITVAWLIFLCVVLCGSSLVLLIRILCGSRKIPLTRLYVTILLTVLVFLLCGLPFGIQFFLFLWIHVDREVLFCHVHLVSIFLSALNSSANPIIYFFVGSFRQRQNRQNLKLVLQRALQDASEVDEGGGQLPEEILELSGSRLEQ
RGS4 block: RGS4 inhibitors, primary screen, cell-based, HEK293 M3R inducible RGS4, calcium flux; B-score at 10 µM; Fluo-4 calcium flux; stronger effect = higher value; triggered by carbachol at its EC20; 310,000 compounds, 0.45% hits; Regulator of G-protein signaling 4 (Homo sapiens), P49798;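 active means B-score, a plate-corrected calcium signal, over three deviations above library mean, with baseline fluorescence within five deviations of library mean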;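 further: RGS4 expression induced by doxycycline in cells with stable M3 receptor; B-score is computed from the integrated fluorescence ratio over baseline after carbachol; higher B-score means a larger calcium signal and so more RGS4 inhibition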
Target sequence (P49798 whole entry, looked up): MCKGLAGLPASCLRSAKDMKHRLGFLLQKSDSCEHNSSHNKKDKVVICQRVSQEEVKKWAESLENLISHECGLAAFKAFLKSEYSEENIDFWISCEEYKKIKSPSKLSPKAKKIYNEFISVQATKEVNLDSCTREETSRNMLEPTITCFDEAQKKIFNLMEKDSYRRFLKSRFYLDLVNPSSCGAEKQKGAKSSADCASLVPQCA
MrgX1 allo act: positive allosteric modulators of MrgX1, primary screen, HEK293 cells, Fluo-4 calcium flux. Mas-related G-protein coupled receptor member X1 (Homo sapiens), Q96LB2. FDSS; stronger effect = higher value. B-score at 10 µM. 310,000 compounds, 0.63% hits;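 active means plate-corrected calcium response at least 3 library SD above typical, normal starting fluorescence, not activating the receptor alone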;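 further: compound read alongside a low EC10 to EC30 dose of BAM8-22 agonist; peak minus trough fluorescence over baseline measured at the second addition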
RGS4 pot: RGS4 potentiators or activators, primary screen, cell-based, HEK293 M3R inducible RGS4, calcium flux | carbachol calcium flux Fluo4; stronger effect = lower value | B-score at 10 µM | 310,000 compounds, 0.92% hits;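 active means B-score of the integrated calcium signal more than 4 SD below the library mean, with starting fluorescence not abnormally high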;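 further: negative B-score means reduced calcium response which marks RGS4 activation or potentiation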
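Material: Inducible-RGS4 HEK293 cells carrying M3 receptor; also added: carbachol at ECmax as muscarinic agonist stimulus; incubation: compound preincubation 20 min at room temperature before agonist; signal: Fluo4-AM (2 µM) calcium-flux fluorescence, kinetic read; measure: integrated calcium ratio converted to B score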
MrgX1 ag: agonists of human MrgX1 receptor, primary screen, HEK293 cells, Fluo-4 calcium flux; Mas-related G-protein coupled receptor member X1 (Homo sapiens), Q96LB2; 310,000 compounds, 0.44% hits; B-score at 10 µM; Fluo-4 calcium fluorescence, agonist mode; stronger effect = higher value; AID 588627, 2011;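 active means calcium response B-score plate-corrected fluorescence ratio at least 3 library SD, with starting fluorescence B-score inside 5 SD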
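System: HEK293 cells stably expressing human MrgX1 receptor; Dosing: test compound in the initial addition of three; Schedule: overnight plating, then 30 min 37 °C plus 30 min room-temperature dye loading; Detection: kinetic calcium dye fluorescence, Fluo-4 NW; Controls: per-plate positive and negative controls for Z′ factor.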
MrgX1 antag conf: MrgX1 receptor antagonists, duplicate retest, confirmation, HEK293 cells, Fluo-4 calcium flux; shares compounds with MrgX1 antag; BAM8-22 calcium flux; stronger effect = lower value; remaining BAM8-22 calcium response % of control (stronger effect = lower value), % at 10 µM; 2,300 compounds, 19% hits;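 active means remaining agonist calcium response no higher than 100% minus 3 SD of agonist-only control wells, with starting fluorescence near control levels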;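 further: agonist BAM8-22 given at a near maximal EC90 to ECmax level; peak minus minimum fluorescence divided by baseline after agonist addition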
HEK293 Ca flux: nonspecific calcium signal in parental HEK293, confirmation, counter-screen for MrgX1 antagonist project, parental HEK293 cells, Fluo-4 calcium flux; shares compounds with MrgX1 antag; Fluo-4 calcium fluorescence, FDSS; fluorescence ratio F(max-min)/F0 at 10 µM; 4,000 compounds, 2% hits;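 active means duplicate-averaged calcium fluorescence ratio at least three times the standard deviation of buffer wells, a nonspecific response in parental cells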
HEK293 Ca counter: calcium response in parental HEK293 cells, primary screen, counter-screen for MrgX1 allosteric activator project, cell-based, Fluo-4 calcium flux, duplicate | shares compounds with MrgX1 antag | Fluo-4 fluorescence ratio; stronger effect = higher value | fluorescence ratio F(max-min)/F0 at 10 µM | 4,000 compounds, 0.4% hits | AID 624114, 2012;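 active means calcium fluorescence ratio, averaged over duplicates, at least 3 SD of the buffer-well ratio, meaning a nonspecific response in receptor-free cells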;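 further: untransfected parental HEK293 lacking MrgX1 used as counterscreen for MrgX1 allosteric activators; fluorescence change taken during the second addition on a kinetic imager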
HEK293 Ca cntr2: calcium response in parental HEK293 cells, primary screen, counter-screen for MrgX1 agonist project, cell-based, Fluo-4 calcium flux, duplicate, agonist mode; AID 624115, 2012; Fluo-4 calcium fluorescence (FDSS); stronger effect = higher value; shares compounds with MrgX1 antag; fluorescence ratio F(max-min)/F0 at 10 µM; 4,000 compounds, 8.7% hits;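 active means calcium fluorescence ratio at least three times the spread of buffer wells, meaning a non-specific response in parental cells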
Hits are given with their value; – = inactive; · = no result shown.

SMILES	MrgX1 antag	RGS4 block	MrgX1 allo act	RGS4 pot	MrgX1 ag	MrgX1 antag conf	HEK293 Ca flux	HEK293 Ca counter	HEK293 Ca cntr2
CN(C)CCCN1c2ccccc2CCc2ccccc21	–	·	–	·	–	·	·	·	·
Cc1ccc(NC(=O)CSc2ncnc3ccccc23)cc1S(=O)(=O)N1CCCCCC1	-5.3	–	–	–	–	67%	–	–	–
CCOC(=O)c1ccccc1NC(=O)N[C@@H](C)C(=O)OC	-4.6	–	–	–	–	–	–	–	–
C/C(=N\OC(=O)c1ccc(F)cc1)c1ccc(F)c(F)c1	–	–	–	–	–	·	·	·	·
C/C=C/c1ccc(Oc2nnnn2-c2ccc(C(=O)O)cc2)c(OC)c1	-4.6	–	–	–	–	–	–	–	–
COc1ccc(OC)c(N2C(=O)CC(Cc3ccc(Cl)cc3)C2=O)c1 (stereo not drawn)	-4.5	–	–	–	–	–	–	–	–
CSCC[C@H](NC(=O)N1CCn2c1nc1ccccc12)C(=O)N[C@@H](C(=O)O)c1ccccc1	–	–	–	–	–	·	·	·	·
CCn1c(SCC(=O)N2CCN(c3ccccc3)CC2)nc2c([nH]c3ccccc32)c1=O	–	–	–	–	–	·	·	·	·
Cc1ccccc1-n1c(=O)cc(N2CCCCCC2)[nH]c1=O	-6.01	–	–	–	–	–	–	–	–
O=C(COc1ccc(Br)cc1)Nc1ccc(C(=O)Nc2ccccc2C(=O)O)cc1	-7.1	–	–	–	–	–	–	–	–
Cc1ccc2nsnc2c1S(=O)(=O)N1CCN(Cc2ccc3c(c2)OCO3)CC1	-7.49	–	–	–	–	–	–	–	–
O=[N+]([O-])c1cccc(N/N=C/c2cc([N+](=O)[O-])ccc2O)c1	–	–	–	–	–	·	·	·	·
CCCOCC1CC(CCc2nc(=S)[nH][nH]2)C(=O)O1 (stereo not drawn)	-5.3	–	–	–	–	–	–	–	–
COC(C(=O)NC(C(C)C)C(C)C)c1ccccc1 (stereo not drawn)	-5.9	–	–	–	–	–	–	–	–
C[C@@H]1C(=O)O[C@@H]2CC34[C@H]5C[C@@H](C(C)(C)C)C36[C@H](OC(=O)[C@@H]6O)OC4(C(=O)O5)[C@@]12O (stereo partly drawn)	–	–	–	–	–	·	·	·	·
O=C(Nc1ccc(-c2ccccc2)cc1)c1ccc2c(c1)S(=O)(=O)c1ccccc1C2=O	-4.7	–	–	–	–	–	–	–	–
Cc1nnc(NC(=O)CSc2nnc(CCc3nc4ccccc4[nH]3)n2C)s1	-4.6	–	–	–	–	–	–	–	–
COc1ccc(-c2nnc(SCC(=O)c3ccc(C)o3)o2)cc1	·	–	·	–	·	·	·	·	·
CC(=O)c1ccc(NC(=O)Nc2ccncc2)cc1	-6.8	–	–	–	–	82%	–	–	–
CCc1ccc(N2CC(C(=O)Nc3cc(C)ccc3F)CC2=O)cc1 (stereo not drawn)	-6.9	–	–	–	–	–	–	–	–
CCCCC(=O)Nc1ccc2c(c1)nc(CCN1CCOCC1)n2C	–	–	–	–	–	·	·	·	·
COc1ccccc1OCCCCCc1c(C)n[nH]c1C	–	–	–	–	–	·	·	·	·
C=CCn1c(SCC(=O)OCC)nc2cc(C(=O)NCc3ccco3)ccc2c1=O	–	–	–	–	–	·	·	·	·
CC(=Nc1ccc(C)cc1)c1sc2ccccc2c1O	–	–	–	–	–	·	·	·	·
COc1ccc(CC(=O)NCc2cccs2)cc1	-6.6	–	–	–	–	–	–	–	–
SMILES	MrgX1 antag	RGS4 block	MrgX1 allo act	RGS4 pot	MrgX1 ag	MrgX1 antag conf	HEK293 Ca flux	HEK293 Ca counter	HEK293 Ca cntr2
CCOC(=O)c1ccc2c(c1)nc(COc1ccc3ccccc3c1)n2CC	-5.2	–	–	-7.3	–	–	–	–	–
O=C(Nc1ccc(NC(=O)c2ccccc2)nc1)c1ccncc1	-6.8	–	–	–	–	–	–	–	–
CCC(C)NC(=O)c1cc2c(=O)n3ccccc3nc2s1 (stereo not drawn)	–	–	–	–	–	·	·	·	·
Cc1ccc(/C=C/C(=O)N2CC(=O)Nc3ccccc32)o1	–	–	–	–	–	·	·	·	·
COc1ccc(-n2c(Cn3c(=O)sc4ccccc43)nnc2SCC(=O)N2CCOCC2)cc1	–	·	–	·	–	·	·	·	·
CC(C)(C)SCCNC(=O)CSc1ccccc1	-5	–	–	–	–	84%	–	–	–
CCOc1ccc(NC(=O)CN2CCN(c3ccc(F)cc3)CC2)cc1	-5.5	–	–	–	–	–	–	–	–
O=C(Nc1ccc2nccnc2c1)Nc1ccccc1Cl	–	–	–	–	–	·	·	·	·
O=C(CSCc1ccccc1)Nc1ccc2c(c1)OCO2	–	–	–	–	–	·	·	·	·
COc1ccc(OC)c(NC(=O)c2[nH]c(C)c(C(C)=O)c2C)c1	–	–	–	–	–	·	·	·	·
CCC(C)C(NC(=O)c1ccc(Cl)cc1)C(=O)Nc1cccnc1 (stereo not drawn)	-7.6	–	–	–	–	–	–	–	–
CC1(C(=O)NCCN2CCOCC2)C=CC2(CCCCC2)N1C(=O)c1ccccc1 (stereo not drawn)	-6.8	–	–	–	–	83%	–	–	–
CC(=O)NCCC(=O)Nc1sc2c(c1-c1nc3ccccc3[nH]1)CCCC2	–	–	–	–	–	·	·	·	·
COc1nc(Nc2ccccc2F)nc(OC)n1	-8.1	–	–	–	–	–	–	–	–
O=[N+]([O-])c1ccc(N2N=C(c3ccccc3)CC2c2ccccc2O)cc1 (stereo not drawn)	-16	–	–	-9.3	–	–	0.56	–	–
O=C(CNC(=S)NC(=O)c1ccc(F)cc1)c1ccccc1	-4.7	–	–	–	–	–	–	–	–
CCOC(=O)C1CCCN(C(=O)Cc2ccc(OC)c(OC)c2)C1 (stereo not drawn)	-4.8	–	–	–	–	–	–	–	–
Cc1ccnc(SCC(=O)c2cc3ccccc3o2)n1	–	–	–	–	–	·	·	·	·
c1ccc(CN2CCN(c3ncnc4c3[nH]c3ccccc34)CC2)cc1	-6.1	–	–	–	–	53%	–	–	–
CCc1oc(C(=O)O)cc1COC	–	–	–	–	–	·	·	·	·

Bioassay records as filed in PubChem.
